T cruzi repl: blocks replication of Trypanosoma cruzi | T. cruzi beta-gal in NIH3T3, luminescence, 90 h | inhibition, % (no concentration beside the values) | 300,000 tested, 1.4% active | AID 1885;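 active = mean inhibition across valid replicates above about 55%, limit read from the data; inconclusive = mean below that limit but half or more replicates reach it; inactive = mean below it, under half of replicates reach it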;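 note: signal also drops with host cell toxicity which is not excluded here; 0% = plate median of DMSO wells and 100% = zero luminescence signal; higher percent means less beta-gal luminescence so fewer parasites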
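System – NIH/3T3 host cells with β-galactosidase reporter T. cruzi · Doses – single 50 nL compound addition per well in DMSO · Reagent – 5000 T. cruzi trypomastigotes/well · Medium – Low-serum DMEM with 2% FBS · Timing – ≥90 h infection period, 3 h prior cell attachment · Evaluation – parasite load inhibition, % · Technique – GalScreen luminescence, 60 min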
SKKanGAS inh: SKKanGAS growth inhibition; AID 1662; 300,000 tested, 1.3% active; inhibition, % at 7.5 µM; S. pyogenes SKKanGAS, kanamycin growth, BacTiter-Glo, 6 h;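 active = mean replicate score, as percent of positive control median, at least 50; inconclusive = mean below 50 but one replicate at or above 50; inactive = mean and every replicate below 50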;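 note: strain carries kanamycin resistance gene driven by streptokinase promoter and grows in 40 µg/ml kanamycin; loss of luminescence reflects streptokinase promoter inhibition or plain growth inhibition; 0% = median of DMSO wells and 100% = positive control at its reference dose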
aSyn 5UTR inh: 5' untranslated region of α-synuclein, MLPCN primary screen. alpha-synuclein 5'UTR reporter, inhibitor activity. inhibition, % (tested at 7.5 µM). 300,000 tested, 0.82% active. AID 1813; in the data active = inhibition above about 60%; inconclusive = no clear call, values can overlap the other calls;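 note: H4 neuroglioblastoma cells stably carrying SNCA 5'UTR luciferase fusion; 0% = DMSO wells and 100% = positive control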
CSC inhib: blocks cancer stem cells | cancer stem cell-like cells viability, luminescence | inhibition, % at 7.5 µM | 300,000 tested, 1.1% active; in the data active = inhibition above about 75%; inconclusive = no clear call, values can overlap the other calls; tested in HMLE shEcad cells
Mdm2-MdmX inh: disrupts the human Mdm2-MdmX interaction | O15151+Q00987 | SaOS-2 split-luciferase Mdm2/MdmX complementation, luminescence | inhibition, % at 8 µM | 330,000 tested, 3% active | AID 485346;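 active = inhibition of at least 50% at 8 µM in the primary screen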
Mdm2-MdmX conf: human Mdm2/MdmX binding inhibition, confirmed; inhibition, % at 8 µM; AID 489028; 10,000 tested, 55% active; luminescent assay; shares compounds with Mdm2-MdmX inh; in the data active = inhibition above about 40%
FLuc counter: inhibits full-length luciferase, flagging false Mdm2/MdmX hits; 6,200 tested, 77% active; SaOS-2 full-length luciferase counterscreen, luminescence; shares compounds with Mdm2-MdmX inh; inhibition, % at 8 µM;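 active = mean inhibition at 8 µM reaching about 37%, which flags the compound as non-specific, limit read from the data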;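 note: p53-null SaOS-2 cells with luciferase driven by a doxycycline-inducible promoter; compound on cells about two nights before reading with doxycycline added after day one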
Numbers without * were called inactive; u = inconclusive; x = no result shown. Shown are actives, neighbours in structure and some others; about 5.4% of the full set was active somewhere.

SMILES | T cruzi repl | SKKanGAS inh | aSyn 5UTR inh | CSC inhib | Mdm2-MdmX inh | Mdm2-MdmX conf | FLuc counter
COc1ccc(CCn2c(=N)c(C(=O)NC3CCCCC3)cc3c(=O)n4ccccc4nc32)cc1 | 33.5 | 0.6 | -0.5 | -1.6 | 93.1* | 30.9 | 81.8*
O=C(Nc1ccccc1)Nc1cc(Cl)cc(Cl)c1 | u | 83.9* | -21.1 | 80.9* | 90.6* | 80.3* | 22.6
FC(F)(F)c1ccc(/C=N/n2c(C3CCCCC3)n[nH]c2=S)cc1 | 17.6 | 25.0 | 26.1 | 36.7 | -25.5 | x | x
Cc1ccc(S(=O)(=O)N(C)c2ccc(C(=O)Nc3c(C)n(C)n(-c4ccccc4)c3=O)cc2)cc1 | 3.1 | -0.8 | 12.4 | 6.2 | 14.3 | x | x
CCCC(=O)NC(c1ccc(Cl)cc1Cl)c1ccc2cccnc2c1O (stereo not given) | 63.5* | 89.2* | 64.3* | 109.2* | 81.1* | 84.7* | 54.8*
CC(C)=CCC/C(C)=C/CNC(=O)C[C@H]1C[C@H](C(=O)N(C(C)C)C(C)C)[C@@]2(C)c3[nH]c4ccc(Cl)cc4c3CCN2C1=O | x | x | x | x | 51.4* | 1.3 | x
CC1CN(C(=O)CCC(=O)NCc2ccccc2Cl)c2ccccc2S1 (stereo not given) | 3.4 | -3.3 | -5.8 | x | 10.2 | x | x
C=C(CC1([C@@H](NP(=O)(c2ccccc2)c2ccccc2)[C@H]2C[C@@H]2CCCC)CC1)c1ccccc1 | -12.1 | 77.3* | -15.9 | 123.3* | 59.1* | 23.0 | x
Cc1ccc(C)c(S(=O)(=O)N2CCCC2CNC(=O)C(=O)NC2CC2)c1 (stereo not given) | -15.1 | 1.6 | -4.4 | -0.1 | 15.1 | x | x
N/C(=N\c1nc2ccccc2o1)NC(=O)c1ccc(F)cc1 | -5.4 | 0.5 | -132.5 | 4.3 | 67.3* | 8.1 | x
CC(=O)NC(c1ccc2ccccc2c1)c1ccc2cccnc2c1O (stereo not given) | 61.3* | 89.2* | 56.6 | 102.4* | 86.1* | 89.7* | 21.9
NS(=O)(=O)c1cccc(NC(=S)NC(=O)C23CC4CC(CC(C4)C2)C3)c1 | 12.9 | 0.7 | -62.3 | x | -51.0 | x | x
C/C(=N\NC(=O)Cc1ccc(Cl)cc1)c1ccccc1O | 62.6* | 33.5 | 15.2 | 8.5 | 57.2* | 44.5* | 43.5*
CCN(CC)S(=O)(=O)c1ccc2c(c1)C(=NO)c1cc(S(=O)(=O)N(CC)CC)ccc1-2 | 62.9* | 5.0 | 114.9* | 85.4* | 83.2* | 67.8* | 23.7
Cc1ccc2c(c1)C(=O)C(=O)N2CCOc1ccccc1 | 15.6 | 0.6 | -49.6 | 52.9 | 65.2* | 46.2* | 95.1*
Cc1ccc(C)n1-n1c(C)nc2sc(-c3ccccc3)cc2c1=O | 11.2 | 6.0 | -104.7 | 12.2 | -14.6 | x | x
CN(Cc1ccccc1)C(=O)c1ccc(NC(=O)C2CCN(C(=O)OC(C)(C)C)CC2)cc1 | x | x | x | 11.8 | 75.8* | 58.5* | 31.6
COc1ccccc1N1CCNC(C)C1=O (stereo not given) | -9.9 | 0.5 | -0.7 | -2.3 | 20.6 | x | x
CCOC(=O)c1nnc(-c2cccs2)nc1NC(C)C | -12.1 | -8.7 | -23.9 | -5.5 | -22.2 | x | x
O=C(COC(=O)CCC1CCCC1)Nc1ccc(F)cc1Cl | x | x | x | x | 10.1 | x | x
COc1ccc(NS(=O)(=O)c2cccs2)cc1S(=O)(=O)N1CCOCC1 | -3.2 | -7.9 | 2.2 | -13.7 | 17.6 | x | x
CCN1CCN(CCNC(=O)c2ccc(/C=C3/Sc4ccccc4N(Cc4cccc(Cl)c4)C3=O)cc2)CC1 | 60.5* | 28.3 | -22.4 | u | 96.5* | 81.2* | 57.8*
Cc1cccn2c(=O)c3cc(C(=O)NCCc4ccccc4)c(=N)n(CCCn4ccnc4)c3nc12 | 29.6 | 3.2 | -46.5 | 33.1 | 51.0* | 18.1 | x
CCOC(=O)c1ccc(NC(=O)Nc2cccc(C)n2)cc1 | -1.8 | -7.4 | -59.5 | -3.0 | 57.0* | -10.3 | x
Cc1ccc(Cn2c(O)c(N=O)c3ccccc32)cc1 | 9.6 | 10.5 | 4.4 | 34.8 | 22.6 | x | x
Cc1ccc(SCCNC(=S)Nc2ccc(C)c(C)c2)cc1 | -11.6 | 36.2 | -8.2 | 29.8 | 27.4 | x | x
O=C(CN(Cc1ccco1)C(=O)c1ccc(F)cc1)Nc1ccccc1Br | x | x | x | -4.5 | -4.8 | x | x

High-throughput results from PubChem.
